# Experimental data taken from ChEMBL document CHEMBL1135913, “Structure-based design, synthesis, and biological evaluation of irreversible human rhinovirus 3C protease inhibitors. 6. Structure-activity studies of orally bioavailable, 2-pyridone-containing peptidomimetics” (J Med Chem, 2002).
# How the values were obtained:
# [1] = molecular target: T1, Human rhinovirus A protease (Human rhinovirus sp., UniProt Q4U254); assay: Inhibition of HRV Protease 3CP (serotype 14).; design: species or system Rhinovirus B
# T1 sequence (Q4U254 whole entry): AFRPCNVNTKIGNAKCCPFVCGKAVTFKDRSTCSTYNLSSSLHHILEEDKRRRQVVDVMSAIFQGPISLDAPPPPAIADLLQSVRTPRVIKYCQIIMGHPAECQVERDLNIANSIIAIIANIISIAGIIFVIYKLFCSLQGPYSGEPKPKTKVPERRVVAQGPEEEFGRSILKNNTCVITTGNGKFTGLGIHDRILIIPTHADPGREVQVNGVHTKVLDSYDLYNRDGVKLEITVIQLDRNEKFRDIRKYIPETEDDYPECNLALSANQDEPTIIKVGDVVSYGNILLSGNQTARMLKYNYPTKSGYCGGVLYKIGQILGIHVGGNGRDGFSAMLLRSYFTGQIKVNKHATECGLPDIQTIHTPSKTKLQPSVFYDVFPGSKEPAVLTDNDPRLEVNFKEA
# [2] = molecular target: T2, Human rhinovirus A protease (Human rhinovirus sp.) (UniProt Q4U254); assay: Inhibitory activity against Human Rhinovirus Protease 3C (serotype 14); details: Rhinovirus B
# T2 sequence (whole entry): T1 sequence (Q4U254 whole entry)
# [3] = molecular target: T2, Human rhinovirus A protease (Human rhinovirus sp.); assay: (§1) cytotoxicity against HRV Protease 3CP (serotype 14)
# [4] = Half life period after 15 mg/kg iv dose in Dogs; assay type: ADME, organism-based, Canis lupus familiaris; design: dose 15 mg/kg, route intravenous; details: dog, in vivo
# How it was run: (§2)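 Dogs (n = 3) received the compound iv or orally in 80:20 propylene glycol:water at 15.0 mg/mL. Blood was sampled periodically for up to 24 h. Plasma levels were measured by LC-MS (detection limit 5 ng/mL). Parameters came from noncompartmental analysis of each animal's concentration–time data.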
# [5] = Half life period after 30 mg/kg po dose in Dogs; assay type: ADME, organism-based, Canis lupus familiaris; design: dose 30 mg/kg, route oral; details: dog, in vivo; how it was run: as §2
# [6] = Tmax value after 15 mg/kg iv dose in Dogs; assay type: ADME, organism-based, Canis lupus familiaris; design: dose 15 mg/kg, route intravenous; details: dog, in vivo; how it was run: as §2
# [7] = Tmax value after 30 mg/kg po dose in Dogs; assay type: ADME, organism-based, Canis lupus familiaris; design: dose 30 mg/kg, route oral; details: dog, in vivo; how it was run: as §2
# [8] = Volume distribution after 15 mg/kg iv dose in Dogs; assay type: ADME, organism-based, Canis lupus familiaris; design: dose 15 mg/kg, route intravenous; details: dog, in vivo, read-out: V; how it was run: as §2
# [9] = system: Canis familiaris; assay: Volume distribution after 30 mg/kg po dose in Dogs; assay type: ADME, organism-based, Canis lupus familiaris; design: dose 30 mg/kg, route oral; details: dog, in vivo; how it was run: as §2
# [10] = Cmax value after 30 mg/kg po dose in Dogs; assay type: ADME, organism-based, Canis lupus familiaris; design: dose 30 mg/kg, route oral; details: dog, in vivo; how it was run: as §2
# [11] = Cmax value after 15 mg/kg iv dose in Dogs; assay type: ADME, organism-based, Canis lupus familiaris; design: dose 15 mg/kg, route intravenous; details: dog, in vivo; how it was run: as §2
# [12] = AUC value after 15 mg/kg iv dose in Dogs; assay type: ADME, organism-based, Canis lupus familiaris; design: dose 15 mg/kg, route intravenous; details: dog, plasma; how it was run: as §2
# [13] = AUC value after 30 mg/kg po dose in Dogs; assay type: ADME, organism-based, Canis lupus familiaris; design: dose 30 mg/kg, route oral; details: dog, plasma; how it was run: as §2
# [14] = Plasma clearance after 15 mg/kg iv dose in Dogs; assay type: ADME, organism-based, Canis lupus familiaris; design: dose 15 mg/kg, route intravenous; details: dog; how it was run: as §2
# [15] = Plasma clearance after 30 mg/kg po dose in Dogs; assay type: ADME, organism-based, Canis lupus familiaris; design: dose 30 mg/kg, route oral; details: dog; how it was run: as §2
# [16] = molecular target: T2, Human rhinovirus A protease (Human rhinovirus sp.); assay: cytotoxicity against HRV Protease 3CP (serotype 1A); assay type: functional
# [17] = molecular target: T2, Human rhinovirus A protease (Human rhinovirus sp.); assay: cytotoxicity against HRV Protease 3CP (serotype 2); assay type: functional
# [18] = molecular target: T2, Human rhinovirus A protease (Human rhinovirus sp.); assay: cytotoxicity against HRV Protease 3CP (serotype 23); assay type: functional
# [19] = molecular target: T2, Human rhinovirus A protease (Human rhinovirus sp.); assay: cytotoxicity against HRV Protease 3CP (serotype 25); assay type: functional
# [20] = molecular target: T2, Human rhinovirus A protease (Human rhinovirus sp.); assay: cytotoxicity against HRV Protease 3CP (serotype 3); assay type: functional
# [21] = molecular target: T2, Human rhinovirus A protease (Human rhinovirus sp.); assay: cytotoxicity against HRV Protease 3CP (serotype 39); assay type: functional
# [22] = molecular target: T2, Human rhinovirus A protease (Human rhinovirus sp.); assay: cytotoxicity against HRV Protease 3CP (serotype 78); assay type: functional
# [23] = molecular target: T2, Human rhinovirus A protease (Human rhinovirus sp.); assay: cytotoxicity against HRV Protease 3CP (serotype 9); assay type: functional
# [24] = molecular target: T2, Human rhinovirus A protease (Human rhinovirus sp.); assay: cytotoxicity against HRV Protease 3CP (serotype Hanks); assay type: functional
# [25] = molecular target: T2, Human rhinovirus A protease (Human rhinovirus sp.); assay: cytotoxicity against HRV Protease 3CP (serotype 10); assay type: functional
# [26] = molecular target: T2, Human rhinovirus A protease (Human rhinovirus sp.); assay: cytotoxicity against HRV Protease 3CP (serotype 11); assay type: functional
# [27] = molecular target: T2, Human rhinovirus A protease (Human rhinovirus sp.); assay: as §1; assay type: functional
# [28] = molecular target: T2, Human rhinovirus A protease (Human rhinovirus sp.); assay: cytotoxicity against HRV Protease 3CP (serotype 16); assay type: functional
# [29] = molecular target: T2, Human rhinovirus A protease (Human rhinovirus sp.); assay: cytotoxicity against HRV Protease 3CP (serotype 19); assay type: functional
# [30] = Oral bioavailability after 30 mg/kg po dose in Dogs; assay type: ADME, organism-based, Canis lupus familiaris; details: dog, in vivo; how it was run: as §2
# [31] = molecular target: T2, Human rhinovirus A protease (Human rhinovirus sp.); assay: cytotoxicity against HRV Protease 3CP (serotype 13); assay type: functional
# [32] = species on record: Homo sapiens; assay: Half life upon exposure to human plasma
# [33] = species on record: Homo sapiens; assay: Loss of compound (%metabolized) after 30 min exposure to human liver microsomes; details: read-out: Metabolism
# [34] = molecular target: T2, Human rhinovirus A protease (Human rhinovirus sp.); assay: cytotoxicity against HRV Protease 3CP (serotype 1A),; assay type: functional
# [35] = molecular target: T2, Human rhinovirus A protease (Human rhinovirus sp.); assay: cytotoxicity against HRV Protease 3CP (serotype 10),; assay type: functional
# [36] = molecular target: T2, Human rhinovirus A protease (Human rhinovirus sp.); assay: cytotoxicity against HRV Protease 3CP (serotype 14),; assay type: functional
# [37] = Half life upon exposure to human plasma; assay type: ADME, cell-free
# How it was run: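 Pooled heparinized human plasma from 10 donors (stored at -70 °C), or 100 mM potassium phosphate buffer pH 7.4, n = 3 each. Compound added from fresh 5 mM acetonitrile stock to 25 μM final. Incubated at 37 °C for 1–3 h with regular sampling, acetonitrile precipitation, HPLC-UV at 212 nm. Half-life from linear regression of mean concentration–time data.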
# [38] = Loss of compound (%metabolized) after 30 min exposure to human liver microsomes; assay type: ADME, Microsome; details: read-out: Metabolism
# How it was run: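 Pooled human liver microsomes (1 mg/mL, 6–8 livers) with 2 mM NADPH in 100 mM potassium phosphate pH 7.4 were preincubated 1 min at 37 °C. Compound was added at 25 μM and incubated 30 min, then quenched with acetonitrile. Loss was measured against time-zero controls by reversed-phase HPLC with UV at 215 nm.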
smiles,measurement,setting,value
CCOC(=O)/C=C/[C@H](CCC(N)=O)NC(=O)[C@H](Cc1ccccc1)n1cccc(NC(=O)C(C)(C)C)c1=O,EC50,[1],0.518 µM
same,K obs / 1,[2],5040 M⁻¹ s⁻¹
same,CC50,[3],> 10 µM
Cc1cc(C(=O)Nc2cccn([C@@H](Cc3ccc(F)c(F)c3)C(=O)N[C@H](/C=C/C(=O)OC(C)C)C[C@@H]3CCNC3=O)c2=O)no1,half-life,[4],3.23 h
same,half-life,[5],3.4 h
same,Tmax,[6],4 min
same,Tmax,[7],1.17 h
same,Vd,[8],4.2 L/kg
same,V,[9],9.6 L/kg
same,Cmax,[10],3500 ng/mL
same,Cmax,[11],10600 ng/mL
same,AUC,[12],17100 ng·h/mL
same,AUC,[13],16300 ng·h/mL
same,clearance,[14],14.7 mL/min/kg
same,CL/F,[15],33 mL/min/kg
same,CC50,[16],> 10 µM
same,CC50,[17],> 10 µM
same,CC50,[18],> 10 µM
same,CC50,[19],> 10 µM
same,CC50,[20],> 10 µM
same,CC50,[21],> 10 µM
same,CC50,[22],> 10 µM
same,CC50,[23],> 10 µM
same,CC50,[24],> 10 µM
same,CC50,[25],> 10 µM
same,CC50,[26],> 10 µM
same,CC50,[27],> 10 µM
same,CC50,[28],> 10 µM
same,CC50,[29],> 10 µM
same,bioavailability,[30],48%
same,CC50,[31],> 10 µM
same,half-life,[32],9.7 h
same,metabolised at 0.5 h,[33],55%
CCOC(=O)/C=C/[C@H](CCC(N)=O)NC(=O)Cn1cccc(NC(=O)OCc2ccccc2)c1=O,EC50,[1],> 10 µM
same,CC50,[3],> 10 µM
CCOC(=O)/C=C/[C@H](CCC(N)=O)NC(=O)[C@H](Cc1ccccc1)n1cccc(NC(=O)C2CCCC2)c1=O,EC50,[1],0.034 µM
same,K obs / 1,[2],37400 M⁻¹ s⁻¹
same,CC50,[3],> 10 µM
CCOC(=O)/C=C/[C@H](C[C@@H]1CCNC1=O)NC(=O)[C@H](Cc1ccccc1)n1cccc(NC(=O)OCc2ccccc2)c1=O,K obs / 1,[2],380000 M⁻¹ s⁻¹
same,CC50,[27],> 1 µM
CCOC(=O)c1ccc(OCCC2CCN(c3ccc(C)nn3)CC2)cc1 [PIRODAVIR],EC50,[1],0.044 µM
same,CC50,[3],> 10 µM
CCOC(=O)/C=C/[C@H](CCC(N)=O)NC(=O)[C@H](Cc1ccccc1)n1ccc(C)c(NC(=O)c2cc(C)on2)c1=O,K obs / 1,[2],116000 M⁻¹ s⁻¹
CCOC(=O)/C=C/[C@H](C[C@H]1CCNC1=O)NC(=O)[C@H](Cc1ccccc1)n1cccc(NC(=O)OCc2ccccc2)c1=O,EC50,[1],0.469 µM
same,K obs / 1,[2],6340 M⁻¹ s⁻¹
same,CC50,[3],> 10 µM
CCOC(=O)/C=C/[C@H](CCC(N)=O)NC(=O)[C@H](Cc1ccccc1)n1cccc(NC(=O)C2SCCS2)c1=O,EC50,[1],0.104 µM
same,CC50,[16],> 10 µM
same,K obs / 1,[2],114000 M⁻¹ s⁻¹
same,CC50,[25],> 10 µM
same,CC50,[27],> 10 µM
CCOC(=O)/C=C/[C@H](CCC(N)=O)NC(=O)[C@H](Cc1ccc(F)cc1)n1cccc(NC(=O)OCc2ccccc2)c1=O,EC50,[1],0.014 µM
same,CC50,[34],> 10 µM
same,K obs / 1,[2],81400 M⁻¹ s⁻¹
same,CC50,[35],> 10 µM
same,CC50,[36],> 320 µM
CCOC(=O)/C=C/[C@H](C[C@@H]1CCNC1=O)NC(=O)[C@H](Cc1ccc(F)c(F)c1)n1cccc(NC(=O)c2cc(C)on2)c1=O,half-life,[37],1.4 h
same,metabolised at 0.5 h,[38],80%
same,EC50,[1],0.001 µM
same,CC50,[16],> 10 µM
same,K obs / 1,[2],1.8e+06 M⁻¹ s⁻¹
same,CC50,[25],> 10 µM
same,CC50,[27],> 10 µM
